This note sets out measurements from ChEMBL document CHEMBL5053482, “Rapid Optimization of the Metabolic Stability of a Human Immunodeficiency Virus Type-1 Capsid Inhibitor Using a Multistep Computational Workflow” (J Med Chem, 2021).

Activity calls are given as the source filed them. The calls are words filed in the database; no cut-off is given here.

A short description of series [1]: Cytotoxicity against in human U87.CD4.CCR5.CXCR4 cells assessed as reduction in cell viability measured after 48 hrs by CCK8 assay. Particulars: u87.cd4.ccr5.cxcr4, 48 h. It counts as cell-based. Put shortly: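 U87 cells stably expressing CD4/CCR5 or CD4/CXCR4 were grown in a humidified 5% CO2 atmosphere at 37°C and seeded at 1.2 × 10^4 cells/well 24 h before treatment. Cells were exposed to compound (1mM-0.3μM) or DMSO for 48 h at 37°C, then to CCK-8 for 4 h at 37°C, and absorbance was read at 450 nm. Controls were untreated cells and 0.1% SDS-treated cells.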

The subject of series [2] is Human immunodeficiency virus 1. The experiment in a line: Binding affinity to C-terminal His-tagged HIV1 NL4-3 capsid protein M66A mutant expressed in Escherichia coli BL21 codon plus (DE3)RIL.
Series [3] concerns Human immunodeficiency virus 1. As to the kind of experiment: Antiviral activity against HIV1 NL4-3 Env-deficient pseudotype virus infected in human U87.CD4.CCR5.CXCR4 cells assessed by reduction in viral infection in early stage measured after 48 hrs by luciferase activity based single-round infection assay. It counts as functional, organism-based.
Series [4] is described as follows: Binding affinity to hexameric C-terminal His-tagged HIV1 NL4-3 capsid protein A14C/E45C/W184A/M185A mutant expressed in Escherichia coli BL21 codon plus (DE3)RIL assessed as dissociation constant by SPR analysis. Also noted: species or system Human immunodeficiency virus 1. An outline of the steps:
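SPR at 25 °C using one-shot kinetics. Disulfide-stabilized CA hexamer was assembled by βME dialysis, isolated by SEC, and amine-coupled to a GLH chip at 100 μg/mL in 10 mM sodium acetate pH 5.0. An IgG b12 surface served as reference. Compound was injected as 1:4 serial dilutions from 5 or 2 μM in PBS with 3% DMSO and 0.005% polysorbate 20, pH 7.4, at 100 μl/min. Association was 1 min and dissociation up to 5 min.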
On the technique in general: SPR reads the build-up and loss of mass on a sensor chip optically.

Series [5] has as its system Human immunodeficiency virus 1. As to the kind of experiment: Binding affinity to hexameric C-terminal His-tagged HIV1 NL4-3 capsid protein A14C/E45C/W184A/M185A mutant expressed in Escherichia coli BL21 codon plus (DE3)RIL assessed as association rate constant by SPR analysis. An outline of the steps:
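Disulfide-stabilised CA hexamers, isolated by size exclusion after stepwise βME dialysis, amine-coupled at 100 μg/mL (10mM sodium acetate pH 5.0) to GLH chip; IgG b12 reference surface. 25 °C; running buffer PBS, 3% DMSO, 0.005% polysorbate 20, pH 7.4. One-shot kinetics of 1:4 serial dilutions from 5 or 2 μM, 100 μl/min, 1 min association, up to 5 min dissociation.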

The nature of series [6]: Therapeutic index, ratio of CC50 for cytotoxicity against human 87.CD4.CCR5.CXCR4 cells to IC50 for antiviral activity against HIV1 NL4-3 virus in human 87.CD4.CCR5.CXCR4 cells. In kind it is toxicity, cell-based. Particulars: read-out: TI. Put shortly:
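U87.CD4.CCR5/CXCR4 cells were seeded 24 h ahead and incubated 48 h at 37°C. Antiviral arm: p24-normalised single-round luciferase pseudovirus (pNL4-3-Luc+R-E− backbone, BG505 Env), luminescence read after lysis. […] Index is CC50 divided by IC50.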

In series [7] the test system is Human immunodeficiency virus 1. As to the kind of experiment: Binding affinity to C-terminal His-tagged HIV1 NL4-3 capsid protein N57A mutant expressed in Escherichia coli BL21 codon plus (DE3)RIL.
Series [8] relates to Human immunodeficiency virus 1. As to the kind of experiment: Binding affinity to C-terminal His-tagged HIV1 NL4-3 capsid protein K70A mutant expressed in Escherichia coli BL21 codon plus (DE3)RIL.
A short description of series [9]: Half life in human liver microsomes. In kind it is ADME, Microsome. (In general: Liver microsomes are vesicles of endoplasmic reticulum, rich in cytochrome P450 enzymes.)
Setting [10] is: Human immunodeficiency virus 1, NL4-3, U87.CD4.CCR5.CXCR4, 48 h, read-out: IC50.

What is called CC50 is the concentration giving 50% cytotoxicity. A word on the IC50: it is the point on the concentration scale where inhibition reaches its midpoint. In general, Kd refers to the constant that tells how readily two partners part at equilibrium. With `CN(C(=O)C(Cc1ccccc1)NC(=O)Cc1n[nH]c2c(N)cccc12)c1ccc2[nH]ncc2c1` (racemic), the CC50 in series [1] (read-out: CC50) was 415 µM. Moreover, the outcome in series [2], in series [7] and in [8] was inactive. In series [3] (setting [10]), the IC50 was found to be 2420 nM. The Kd in series [4] is 494 nM. In addition, the Ka in [5] was 2.2 10^5/M/s. Also, the selectivity ratio in series [6] amounted to 171.
For the molecule `CN(C(=O)[C@@H](Cc1ccccc1)NC(=O)Cc1c[nH]c2c(N)cccc12)c1ccccc1`, the CC50 entry in [1] is listed as “Not Active”. Further, the IC50 entry in series [3] (u87.cd4.ccr5.cxcr4) is “Not Active”.
Regarding `CN(C(=O)C(Cc1ccccc1)NC(=O)Cc1c[nH]c2c(N)cccc12)c1ccccc1` (racemic), in series [1] (read-out: CC50), the CC50 was 83.5 µM. Further, the outcome in series [2], in series [7] and in series [8] was inactive. Moreover, the IC50 in [3] (setting [10]) worked out at 97.2 nM. In addition, the Kd in series [4] stood at 189 nM. Also, in [5], the Ka is 5.62 10^5/M/s. Further, in series [6], the selectivity ratio amounted to 859.
With `Cc1[nH]c2ccccc2c1CC(=O)N[C@@H](Cc1ccccc1)C(=O)N(C)c1ccccc1`, the CC50 in series [1] (read-out: CC50) came out at 66.7 µM. The IC50 in series [3] (setting [10]) is 80 nM. In addition, in series [5], the Ka is 4.75 10^5/M/s.
For `CN(C(=O)[C@@H](Cc1ccccc1)NC(=O)Cc1n[nH]c2c(N)cccc12)c1ccc2[nH]ncc2c1`, in [1], the CC50 entry is recorded as “Not Active”. Also, the IC50 entry in [3] (u87.cd4.ccr5.cxcr4) was “Not Active”.
For the molecule `Cc1[nH]c2ccccc2c1CC(=O)N[C@H](Cc1ccccc1)C(=O)N(C)c1ccc2[nH]ncc2c1`, the CC50 result in series [1] is listed as “Not Active”. Moreover, the IC50 result in series [3] (u87.cd4.ccr5.cxcr4) is “Not Active”.
With `CN(C(=O)[C@H](Cc1ccccc1)NC(=O)Cc1c[nH]c2c(N)cccc12)c1ccccc1`, the CC50 in series [1] (read-out: CC50) was determined as 101 µM. The IC50 in [3] (setting [10]) was 62.1 nM. Also, the Kd in [4] was 139 nM. In addition, in [5], the Ka is 4.76 10^5/M/s. For the same molecule, the selectivity ratio in [6] was determined as 1630. The t1/2 in [9] came out at 15.4 min.
For the molecule `Cc1[nH]c2ccccc2c1CC(=O)N[C@@H](Cc1ccccc1)C(=O)N(C)c1ccc2[nH]ncc2c1`, the CC50 in [1] (read-out: CC50) turned out to be 46.9 µM. Also, the IC50 in series [3] (setting [10]) amounted to 20.6 nM. In addition, the Kd in series [4] is 25 nM. For the same molecule, the Ka in series [5] was 4.37 10^5/M/s. For the same molecule, the selectivity ratio in series [6] is 2280. Besides, the t1/2 in [9] is listed as 1 min.
Regarding `Cc1[nH]c2ccccc2c1CC(=O)NC(Cc1ccccc1)C(=O)N(C)c1ccccc1` (racemic), in series [1] (read-out: CC50), the CC50 was found to be 36.8 µM. In addition, the result in series [2], in series [7] and in series [8] was inactive. The IC50 in series [3] (setting [10]) turned out to be 55.5 nM. Further, in series [5], the Ka was 3.07 10^5/M/s.
Take `CN(C(=O)[C@H](Cc1ccccc1)NC(=O)Cc1n[nH]c2c(N)cccc12)c1ccc2[nH]ncc2c1`: in series [1] (read-out: CC50), the CC50 came out at 102 µM. In addition, the IC50 in series [3] (setting [10]) was 279 nM. The Kd in series [4] is 337 nM. Moreover, the Ka in series [5] is 2.86 10^5/M/s. In addition, in series [6], the selectivity ratio is 365. Moreover, the t1/2 in [9] was 102 min.
As to `Cc1[nH]c2ccccc2c1CC(=O)N[C@H](Cc1ccccc1)C(=O)N(C)c1ccccc1`, the CC50 entry in series [1] is reported as “Not Active”. Moreover, the IC50 entry in [3] (u87.cd4.ccr5.cxcr4) is reported as “Not Active”.
For the molecule `Cc1[nH]c2ccccc2c1CC(=O)NC(Cc1ccccc1)C(=O)N(C)c1ccc2[nH]ncc2c1` (racemic), in series [1] (read-out: CC50), the CC50 is 76.9 µM. Also, the result in [2], in series [7] and in [8] was inactive. In series [3] (setting [10]), the IC50 stood at 38.3 nM. In series [4], the Kd came out at 43.9 nM. In addition, the Ka in series [5] is 2.75 10^5/M/s. Besides, in series [6], the selectivity ratio is 2010.
